# Experimental data as given in ChEMBL document CHEMBL3352791, “Thioaryl naphthylmethanone oxime ether analogs as novel anticancer agents” (J Med Chem, 2014).
# Active and inactive are the calls of the source. The calls are words filed in the database; no cut-off is given here.
# How the values were obtained:
# [1] = Antiproliferative activity against mouse NIH/3T3 cells after 24 hrs by MTT assay; format: functional, cell-based; conditions: NIH3T3, 24 h
# Procedure, shortened: (§1)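 MTT viability: cells seeded at 1×10^4 per well in DMEM with 10% FBS, left to adhere overnight, then serum-starved 4 h. Compounds were given at a range of doses, with 0.1% DMSO vehicle as control. EC50 was taken from dose-response curves spanning 100nM-50µM. Data are mean ± SEM from at least three independent experiments.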
# MCF7 [2] = experiment: Antitumor activity against human MCF7 cells xenografted in NIH-3 mouse assessed as reduction in tumor volume at 16 mg/kg, po for 25 days relative to control; format: functional; conditions: MCF7, 600 h
# MCF7 [3] = experiment: Cell cycle arrest in human […] cells assessed as accumulation at G2 phase at 7.5 uM by propidium iodide staining by FACS analysis (reference value: 10.96%); format: functional
# MCF7 [4] = experiment: Antiproliferative activity against human ER-negative MCF7 cells after 72 hrs by MTT assay; format: functional, cell-based; conditions: MCF7, 72 h
# MCF7 [5] = experiment: Cell cycle arrest in human […] cells assessed as accumulation at G1 phase at 5 uM by propidium iodide staining by FACS analysis (reference value: 62.88%); format: functional
# SW-620 = experiment: Antiproliferative activity against human SW620 cells after 24 hrs by MTT assay; format: functional, cell-based; conditions: SW-620, 24 h; procedure, shortened: as §1
# [6] = Antiproliferative activity against human prostate, androgen receptor positive DU145 cells after 24 hrs by MTT assay; format: functional, cell-based, DU-145; conditions: du-145
# [7] = Safety index, ratio of IC50 for human MCF10A cells to EC50 for human DLD1 cells; format: toxicity, cell-based, MCF-10A; conditions: MCF10A cells versus DLD1 cells, read-out: Ratio IC50/EC50
# Procedure, shortened: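 Safety index is the IC50 in the normal cells divided by the EC50 in the cancer cells. Both values come from MTT assays: cells in DMEM with 10% FBS, serum-starved 4 h, then exposed to compound across a 100nM-50µM dose range with 0.1% DMSO as vehicle control.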
# MCF7 [8] = experiment: Cell cycle arrest in human […] cells assessed as accumulation at G1 phase at 7.5 uM by propidium iodide staining by FACS analysis (reference value: 62.88%); format: functional
# MDA-MB-231 [9] = experiment: Cell cycle arrest in human […] cells assessed as accumulation at subG1 phase at 2.5 uM by propidium iodide staining by FACS analysis (reference value: 0.3%); format: functional
# [10] = Antiproliferative activity against human HCT116 cells after 24 hrs by MTT assay; format: functional, cell-based; conditions: HCT-116, 24 h; procedure, shortened: as §1
# MDA-MB-231 [11] = experiment: Cell cycle arrest in human […] cells assessed as accumulation at subG1 phase at 5 uM by propidium iodide staining by FACS analysis (reference value: 0.3%); format: functional
# [12] = target: Signal transducer and activator of transcription 3 (Homo sapiens) (UniProt P40763); experiment: Inhibition of EGF-induced STAT3 phosphorylation in human MDA-MB-231 cells at 1 uM by ELISA; format: cell-based
# Signal transducer and activator of transcription 3 (Homo sapiens), sequence (P40763 whole entry): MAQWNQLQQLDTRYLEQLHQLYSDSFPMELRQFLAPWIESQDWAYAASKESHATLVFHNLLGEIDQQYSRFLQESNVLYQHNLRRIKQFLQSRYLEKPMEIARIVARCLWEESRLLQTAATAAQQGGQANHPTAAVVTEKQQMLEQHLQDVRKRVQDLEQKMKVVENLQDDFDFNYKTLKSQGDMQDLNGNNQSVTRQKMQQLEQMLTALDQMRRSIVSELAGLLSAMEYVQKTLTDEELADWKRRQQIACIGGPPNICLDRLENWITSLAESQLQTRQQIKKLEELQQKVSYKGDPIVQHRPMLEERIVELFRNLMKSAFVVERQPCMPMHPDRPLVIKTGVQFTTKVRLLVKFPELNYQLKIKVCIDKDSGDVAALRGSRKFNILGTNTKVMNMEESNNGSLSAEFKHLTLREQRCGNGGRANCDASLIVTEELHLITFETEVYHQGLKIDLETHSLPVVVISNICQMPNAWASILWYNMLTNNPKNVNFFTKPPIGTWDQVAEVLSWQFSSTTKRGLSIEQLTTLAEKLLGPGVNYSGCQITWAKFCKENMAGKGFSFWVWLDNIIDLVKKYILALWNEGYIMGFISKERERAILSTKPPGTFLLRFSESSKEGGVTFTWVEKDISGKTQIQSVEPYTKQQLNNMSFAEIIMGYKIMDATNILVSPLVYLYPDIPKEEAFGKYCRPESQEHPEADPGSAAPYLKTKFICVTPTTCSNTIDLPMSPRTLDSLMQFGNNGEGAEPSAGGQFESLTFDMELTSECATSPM
# MDA-MB-231 [13] = experiment: Induction of apoptosis in human […] MDA-MB-231 cells assessed as increase in Bax to Bcl2 ratio at 5 uM after 24 hrs by immunoblotting analysis; format: functional, cell-based
# MCF7 [14] = experiment: Inhibition of INS expression in human MCF7 cells at 5 uM by ELISA; format: functional, cell-based
# [15] = target: Dual 3',5'-cyclic-AMP and -GMP phosphodiesterase 11A (Homo sapiens) (UniProt Q9HCR9); experiment: Inhibition of PDE11A1 (unknown origin) activity at 1 to 10 uM
# Dual 3',5'-cyclic-AMP and -GMP phosphodiesterase 11A (Homo sapiens), sequence (Q9HCR9 whole entry, looked up, canonical isoform): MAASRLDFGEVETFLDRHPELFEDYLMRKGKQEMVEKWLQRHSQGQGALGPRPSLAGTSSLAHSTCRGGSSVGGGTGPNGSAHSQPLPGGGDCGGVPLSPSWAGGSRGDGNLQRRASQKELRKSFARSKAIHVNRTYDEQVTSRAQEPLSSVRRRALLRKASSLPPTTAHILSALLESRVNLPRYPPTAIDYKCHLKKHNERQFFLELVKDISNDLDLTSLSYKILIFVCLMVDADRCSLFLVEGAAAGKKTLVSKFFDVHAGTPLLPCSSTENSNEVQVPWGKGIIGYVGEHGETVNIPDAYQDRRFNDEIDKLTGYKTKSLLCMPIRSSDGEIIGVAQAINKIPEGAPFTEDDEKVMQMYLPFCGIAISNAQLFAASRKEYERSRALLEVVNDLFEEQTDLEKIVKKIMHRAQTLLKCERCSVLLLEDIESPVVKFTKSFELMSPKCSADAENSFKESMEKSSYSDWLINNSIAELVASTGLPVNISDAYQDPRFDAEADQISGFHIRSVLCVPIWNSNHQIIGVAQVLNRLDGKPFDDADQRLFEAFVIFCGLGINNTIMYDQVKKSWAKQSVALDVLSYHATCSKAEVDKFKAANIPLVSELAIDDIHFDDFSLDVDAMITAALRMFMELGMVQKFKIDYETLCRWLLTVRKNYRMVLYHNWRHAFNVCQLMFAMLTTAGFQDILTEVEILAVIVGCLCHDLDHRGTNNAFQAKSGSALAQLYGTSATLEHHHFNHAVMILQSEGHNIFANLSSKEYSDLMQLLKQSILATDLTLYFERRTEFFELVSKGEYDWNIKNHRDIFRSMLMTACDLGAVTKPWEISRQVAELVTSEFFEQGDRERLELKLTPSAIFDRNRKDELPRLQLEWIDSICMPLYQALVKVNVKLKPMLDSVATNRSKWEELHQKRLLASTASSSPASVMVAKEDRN
# Procedure, shortened: (§2)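 Recombinant PDE isoform activity was read by fluorescence polarization. A binding reagent complexes with the nucleotide monophosphate that the phosphodiesterase generates from cAMP/cGMP, and this raises the polarization of the labelled substrate. Reference standards were PDE1A3 10µM IBMX, PDE2A3 1nM BAY 60-7550, PDE3CAT 1µM cilostazol, PDE4CAT rolipram, PDE5CAT 0.1µM sildenafil, PDE7A […], PDE8A1 10µM BRL-50481, PDE9A1 1µM SB 36216 and PDE11A1 dipyridamole.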
# MDA-MB-231 [16] = experiment: Inhibition of cell migration in human MDA-MB-231 cells assessed as […] at 1 uM after 24 hrs by wound healing assay; format: functional, cell-based
# MCF7 [17] = experiment: Inhibition of VEGF expression in human MCF7 cells at 5 uM by ELISA; format: functional, cell-based
# [18] = test system: Mast/stem cell growth factor receptor Kit (Homo sapiens), P10721 [D816G]; experiment: Inhibition of cKit D816G mutant (unknown origin) at 10 uM
# Mast/stem cell growth factor receptor Kit (Homo sapiens), P10721 [D816G], sequence (P10721 whole entry D816G): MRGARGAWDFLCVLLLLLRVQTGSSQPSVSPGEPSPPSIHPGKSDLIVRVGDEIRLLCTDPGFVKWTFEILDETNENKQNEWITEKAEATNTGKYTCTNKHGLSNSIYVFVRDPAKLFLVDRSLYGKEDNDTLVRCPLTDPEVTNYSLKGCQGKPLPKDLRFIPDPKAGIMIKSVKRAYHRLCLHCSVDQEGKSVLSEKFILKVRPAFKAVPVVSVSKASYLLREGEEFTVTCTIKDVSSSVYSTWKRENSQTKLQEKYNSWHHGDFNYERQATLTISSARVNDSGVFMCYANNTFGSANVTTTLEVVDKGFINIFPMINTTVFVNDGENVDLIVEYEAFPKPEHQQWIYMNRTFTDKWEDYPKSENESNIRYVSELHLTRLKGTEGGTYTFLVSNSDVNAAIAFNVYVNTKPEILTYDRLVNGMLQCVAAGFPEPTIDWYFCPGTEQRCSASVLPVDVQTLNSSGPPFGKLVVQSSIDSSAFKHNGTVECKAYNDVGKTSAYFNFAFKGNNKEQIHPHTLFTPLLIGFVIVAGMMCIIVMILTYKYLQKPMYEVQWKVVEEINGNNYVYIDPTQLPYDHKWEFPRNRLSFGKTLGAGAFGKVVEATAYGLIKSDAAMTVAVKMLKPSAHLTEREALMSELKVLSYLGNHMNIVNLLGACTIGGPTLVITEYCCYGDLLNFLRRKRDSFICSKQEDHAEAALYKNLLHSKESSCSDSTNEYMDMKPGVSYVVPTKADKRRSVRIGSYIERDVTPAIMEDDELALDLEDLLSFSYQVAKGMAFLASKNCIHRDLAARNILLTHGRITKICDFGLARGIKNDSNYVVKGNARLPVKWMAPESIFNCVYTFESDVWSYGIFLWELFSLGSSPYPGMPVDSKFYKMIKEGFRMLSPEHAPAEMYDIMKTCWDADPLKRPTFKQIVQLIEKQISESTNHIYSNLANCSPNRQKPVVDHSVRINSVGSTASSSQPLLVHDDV
# Procedure, shortened: (§3)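 Cell-free kinase profiling was run as a standard 33P-ATP-based in vitro kinase assay.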
# [19] = target: cGMP-dependent 3',5'-cyclic phosphodiesterase (Homo sapiens) (UniProt O00408); experiment: Inhibition of PDE2A3 (unknown origin) activity at 1 to 10 uM; procedure, shortened: as §2
# cGMP-dependent 3',5'-cyclic phosphodiesterase (Homo sapiens), sequence (O00408 whole entry): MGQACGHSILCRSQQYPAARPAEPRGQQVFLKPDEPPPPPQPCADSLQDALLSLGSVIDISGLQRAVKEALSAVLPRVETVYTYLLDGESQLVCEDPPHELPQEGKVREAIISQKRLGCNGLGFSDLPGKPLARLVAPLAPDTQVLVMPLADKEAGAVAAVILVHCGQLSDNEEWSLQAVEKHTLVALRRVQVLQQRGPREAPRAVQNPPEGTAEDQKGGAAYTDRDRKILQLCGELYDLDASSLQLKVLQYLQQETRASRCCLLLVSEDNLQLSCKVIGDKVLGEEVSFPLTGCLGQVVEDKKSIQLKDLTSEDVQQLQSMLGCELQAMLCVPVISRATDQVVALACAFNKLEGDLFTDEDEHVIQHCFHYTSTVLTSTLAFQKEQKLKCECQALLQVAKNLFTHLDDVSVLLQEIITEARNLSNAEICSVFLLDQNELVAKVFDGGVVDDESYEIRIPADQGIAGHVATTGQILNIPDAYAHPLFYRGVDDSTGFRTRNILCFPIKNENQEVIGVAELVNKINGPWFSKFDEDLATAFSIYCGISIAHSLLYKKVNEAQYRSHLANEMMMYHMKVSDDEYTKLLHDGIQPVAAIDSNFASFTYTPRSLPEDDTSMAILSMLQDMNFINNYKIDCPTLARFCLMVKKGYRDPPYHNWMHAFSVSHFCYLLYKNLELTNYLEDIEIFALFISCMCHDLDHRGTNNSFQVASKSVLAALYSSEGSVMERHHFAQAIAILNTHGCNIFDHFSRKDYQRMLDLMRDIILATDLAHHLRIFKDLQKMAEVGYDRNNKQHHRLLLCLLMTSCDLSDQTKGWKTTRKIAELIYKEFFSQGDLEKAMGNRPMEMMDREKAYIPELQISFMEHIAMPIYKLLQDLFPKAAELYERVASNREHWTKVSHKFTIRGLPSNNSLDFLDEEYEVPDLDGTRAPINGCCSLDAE
# MDA-MB-231 [20] = experiment: Inhibition of MTA expression in human MDA-MB-231 cells at 1 uM after 24 hrs by qPCR analysis; format: functional, cell-based
# Procedure, shortened: (§4)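 MDA-MB-231 cells treated at 1µM. Transcript levels measured by qPCR with GAPDH as internal control.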
# MDA-MB-231 [21] = experiment: Inhibition of EGF-induced cell migration in human MDA-MB-231 cells assessed as decrease in number of cells toward free space at 1 uM after 24 hrs by wound healing assay; format: functional, cell-based
# Procedure, shortened: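 Confluent MDA-MB-231 monolayers scratch-wounded, washed and treated at 1μM in serum-free medium ± EGF (100ng/ml) for 24 h. Wound closure measured as distances in six random fields at 10×.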
# MCF7 [22] = experiment: Inhibition of EGF expression in human MCF7 cells at 5 uM by ELISA; format: functional, cell-based
# [23] = target: Phosphodiesterase 3 (Homo sapiens) (UniProt Q14432+Q13370); experiment: Inhibition of PDE3 CAT (unknown origin) activity at 1 to 10 uM; format: protein assay; procedure, shortened: as §2
# MDA-MB-231 [24] = experiment: Induction of apoptosis in human […] cells assessed as loss of mitochondrial membrane potential at 5 uM after 24 hrs by JC-1 staining based flow cytometry; format: functional, cell-based
# Procedure, shortened: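 Cells treated at 5μM for 24 h, trypsinized, stained with JC-1 (1μg/ml) for 15 min at 37°C, washed in PBS and analysed by flow cytometry in FL1 and FL2 channels.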
# MDA-MB-231 [25] = experiment: Inhibition of VEGF expression in human MDA-MB-231 cells at 5 uM by ELISA; format: functional, cell-based
# DLD-1 = experiment: Antitumor activity against human DLD1 cells assessed as reduction in CD133 positive in colon cancer stem cells after 24 hrs by flow cytometry; format: functional, cell-based
# MDA-MB-231 [26] = experiment: Inhibition of VEGF-C expression in human MDA-MB-231 cells at 1 uM after 24 hrs by qPCR analysis; format: functional, cell-based
# Procedure, shortened: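 Gene expression was measured by qPCR in MDA-MB-231 breast cancer cells treated with 1µM compound. GAPDH served as the housekeeping internal control.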
# [27] = target: Platelet-derived growth factor receptor alpha (Homo sapiens) (UniProt P16234); experiment: Inhibition of PDGFRalpha (unknown origin) at 10 uM; procedure, shortened: as §3
# Platelet-derived growth factor receptor alpha (Homo sapiens), sequence (P16234 whole entry): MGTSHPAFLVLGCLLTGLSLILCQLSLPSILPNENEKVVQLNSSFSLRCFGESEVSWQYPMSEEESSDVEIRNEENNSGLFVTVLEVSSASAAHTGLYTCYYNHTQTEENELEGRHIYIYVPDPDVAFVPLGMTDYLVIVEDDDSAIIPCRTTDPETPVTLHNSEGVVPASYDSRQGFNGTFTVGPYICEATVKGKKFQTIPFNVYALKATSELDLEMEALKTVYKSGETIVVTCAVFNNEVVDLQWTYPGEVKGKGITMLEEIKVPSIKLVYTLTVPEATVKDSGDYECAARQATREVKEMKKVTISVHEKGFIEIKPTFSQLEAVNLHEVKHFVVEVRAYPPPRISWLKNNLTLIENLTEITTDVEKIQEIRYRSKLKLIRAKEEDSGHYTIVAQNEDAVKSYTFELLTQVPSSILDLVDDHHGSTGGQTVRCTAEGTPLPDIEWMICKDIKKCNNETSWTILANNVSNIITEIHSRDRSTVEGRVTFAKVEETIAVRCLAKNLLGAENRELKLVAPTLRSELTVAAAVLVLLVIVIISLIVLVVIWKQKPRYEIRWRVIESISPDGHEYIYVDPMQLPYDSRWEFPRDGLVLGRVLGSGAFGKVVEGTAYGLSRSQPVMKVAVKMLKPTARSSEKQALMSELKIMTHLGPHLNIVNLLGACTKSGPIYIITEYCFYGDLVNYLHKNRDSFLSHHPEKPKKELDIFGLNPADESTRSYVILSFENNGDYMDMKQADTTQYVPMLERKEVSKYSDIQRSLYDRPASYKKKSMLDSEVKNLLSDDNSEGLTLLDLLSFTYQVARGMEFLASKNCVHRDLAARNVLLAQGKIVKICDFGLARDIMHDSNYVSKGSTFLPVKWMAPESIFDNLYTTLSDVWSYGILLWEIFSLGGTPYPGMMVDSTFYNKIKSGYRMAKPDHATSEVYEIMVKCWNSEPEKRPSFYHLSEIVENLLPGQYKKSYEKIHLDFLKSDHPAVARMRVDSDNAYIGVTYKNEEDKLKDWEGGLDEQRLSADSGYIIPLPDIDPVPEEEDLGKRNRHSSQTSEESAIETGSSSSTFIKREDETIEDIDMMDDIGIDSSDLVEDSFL
# MDA-MB-231 [28] = experiment: Inhibition of MMP9 expression in human MDA-MB-231 cells at 1 uM after 24 hrs by qPCR analysis; format: functional, cell-based; procedure, shortened: as §4
compound,measurement,setting,value
CCN(CC)CCO/N=C(\c1ccc(SC)cc1)c1cccc2ccccc12.O=C(O)C(=O)O,IC50,[1],> 20 µM
same,inhibition in vivo at 16 mg/kg,MCF7 [2],50%
same,Activity,MCF7 [3],13.98%
same,EC50,MCF7 [4],3 µM
same,Activity,MCF7 [5],74.66%
same,EC50,SW-620,8.78 µM
same,EC50,[6],9 µM
same,selectivity ratio,[7],1.2
same,Activity,MCF7 [8],85.99%
same,Activity,MDA-MB-231 [9],0.99%
same,EC50,[10],7.7 µM
same,Activity,MDA-MB-231 [11],0.9%
CCN(CC)CCO/N=C(\c1ccc(SC)cc1)c1cccc2ccccc12,inhibition,[12],Active
same,Activity,MDA-MB-231 [13],Active
same,inhibition,MCF7 [14],inactive
same,inhibition,[15],inactive
same,inhibition,MDA-MB-231 [16],Active
same,inhibition,MCF7 [17],inactive
same,inhibition,[18],inactive
same,inhibition,[19],inactive
same,inhibition,MDA-MB-231 [20],Active
same,inhibition,MDA-MB-231 [21],Active
same,inhibition,MCF7 [22],Active
same,inhibition,[23],inactive
same,Activity,MDA-MB-231 [24],Active
same,inhibition,MDA-MB-231 [25],inactive
same,inhibition,DLD-1,Active
same,inhibition,MDA-MB-231 [26],inactive
same,inhibition,[27],inactive
same,inhibition,MDA-MB-231 [28],Active
